Test results reported in PMC12584159 (Clinical and Translational Science, 2025).
Where two headings read alike, the source gives them in different places. Values belong to the compound of their own block, whether it stands above or below them.

Key:
[1] = system: P‐glycoprotein (P‐gp); conditions: cited from earlier work
[2] = system: breast cancer resistance protein (BCRP); conditions: cited from earlier work
[3] = system: CYP3A4, CYP2D6; conditions: human liver microsomes; cited from earlier work
[4] = Mass balance: total radioactivity recovered in urine and feces; type: in vivo, human; conditions: N = 6, mean ± SD; for Proportion of radioactive dose excreted in urine (total radioactivity): through last specimen collection
Method in brief: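 Healthy men received a single oral 50 mg (~200 μCi) ¹⁴C dose in PEG400/Ora-Sweet solution after a ≥10-h fast. Urine was collected in intervals and all feces during confinement; feces were weighed and homogenized. Pre-dose feces set background. Total radioactivity was measured by combustion/LSC, with BLQ (urine <89 dpm/mL, feces <81 dpm/g) set to zero. Collection continued until discharge criteria or Day 29.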

[5] = Metabolite profiling in plasma, urine and feces; type: in vivo, human; conditions: for Feces %DE (dose excreted): feces 0–312 h [n = 1], 0–120 h [n = 3], 0–96 h [n = 2]; for Urine %DE (dose excreted): urine 0–24 h
Method in brief: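 After a single oral 50 mg ¹⁴C dose, plasma was pooled by Hamilton AUC scheme and extracted with acetonitrile. Urine (0–24 h) was pooled by sample weight, and fecal homogenates with ≥2% dose were acetonitrile-extracted. Profiling used HPLC with radiometric detection and high-resolution MS. Metabolite % was taken from radiochromatogram peak areas. Individual plasma through 312 h was also assayed for M23 by LC–MS/MS.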

[6] = cited from earlier work
[7] = Safety/tolerability; type: in vivo, human; conditions: single 50 mg dose
Method in brief: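 Safety was monitored in all dosed participants after a single 50 mg oral dose, covering AEs (MedDRA 20.1 or newer), physical exam, 12-lead ECG, vital signs, hematology, coagulation, chemistry and urinalysis. ECG and vitals were taken on Day 1; labs and vitals on Day 2. TEAEs were new or worsening AEs within 30 days of dosing.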

[8] = cited from earlier work; remark: listed apart in the source
[9] = Urinary excretion of atogepant and renal clearance; type: in vivo, human; conditions: mean ± SD; for Proportion of administered dose excreted in urine as atogepant (parent drug): LC–MS/MS, urine up to 360 h post‐dose
Method in brief: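 Urine was collected pre-dose and over 0–4, 4–8, 8–12, 12–24 h, then 24-h intervals until discharge criteria or study end, and stored at −20°C. Atogepant was measured by validated LC–MS/MS (1–1000 ng/mL), with BLQ set to zero. Radioactivity was measured by combustion/LSC. Ae0–t, CLR and fraction of dose excreted were computed.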

[10] = simian chronic toxicology studies; ref internal data; cited from earlier work
[11] = system: human CGRP receptor; conditions: preclinical studies; cited from earlier work
[12] = Phase 3, placebo 1.8%, cited from earlier work
[13] = single 10–60 mg dose; healthy Japanese and White adults; cited from earlier work
[14] = system: organic anion transporting polypeptide (OATP); conditions: cited from earlier work
[15] = Plasma pharmacokinetics of atogepant; type: in vivo, human
Method in brief: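 Fasted healthy men received a single oral 50 mg ¹⁴C dose. Blood was sampled pre-dose to 168 h, then every 72 h until discharge criteria or Day 29. Samples were centrifuged at ≥2500 g for 10 min at ~4°C, and plasma was stored at −70°C. K₂EDTA plasma was assayed by validated LC–MS/MS (1–1000 ng/mL), with BLQ set to zero. Noncompartmental analysis used actual times; ratios were taken to plasma total radioactivity.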

[16] = first‐generation gepants; cited from earlier work
[17] = plasma, single oral 50 mg, N = 6, mean ± SD

Proportion of radioactive dose excreted in feces (total radioactivity) ([4]; through last specimen collection (336 h, 14 days)): 81% | Proportion of radioactive dose excreted in urine (total radioactivity) [4]: 8% | Proportion of radioactive dose excreted in urine (total radioactivity) ([4]; listed as atogepant): ~ 8% | Disproportionate human metabolites ([5]; comparison of this study to in vivo rat and monkey studies): no disproportionate human metabolites | Feces %DE (dose excreted) ([5]; mean ± SD, ND = not detected or < 1% of dose or AUC0–t, listed as Parent): 42.2 ± 4.2% | Feces %DE (dose excreted) ([5]; mean ± SD, ND = not detected or < 1% of dose or AUC0–t, listed as parent drug): 42% | dose excreted ([5]; human, feces, oral, 50 mg, Share of fecal radioactivity recovery, unabsorbed drug, biliary excretion, and/or intestinal secretion): ~52% | Plasma %AUC0–t (percent of radioactive exposure) ([5]; pooled plasma 0–36 h (0–24 h for one participant), HPLC‐RAD, N = 6, mean ± SD, ND = not detected or < 1% of dose or AUC0–t): 84.7 ± 9.2% | Urine %DE (dose excreted) ([5]; N = 6, mean ± SD, ND = not detected or < 1% of dose or AUC0–t): 5% | Urine %DE (dose excreted) ([5]; N = 6, mean ± SD, ND = not detected or < 1% of dose or AUC0–t, listed as Parent): 5.21 ± 1.69% | Proportion of administered dose excreted in urine as atogepant (parent drug) ([9]; N = 6): 4.84% ± 1.63% | Proportion of administered dose excreted in urine as atogepant (parent drug) ([9]; N = 6, listed as atogepant): Approximately 5% | Urine excretion, atogepant/total radioactivity ratio ([9]; N = 6): 0.605 ± 0.109 | CLR (renal clearance), atogepant ([9]; single oral 50 mg, N = 6): 1.18 ± 0.33 L/h | Urine Ae0–t (total urine atogepant excretion) ([9]; up to 360 h post‐dose): 2.42 ± 0.82 mg | Time after dosing up to which atogepant plasma concentrations were measurable ([15]; LOQ 1 ng/mL): up to 120 h | AUC(0-inf) ([15]; male, human, plasma, po, 50 mg): 2220 ± 966 ng·h/mL | AUC(0-t) ([15]; male, human, plasma, po, 50 mg): 2180 ± 960 ng·h/mL | Cmax ([15]; male, human, plasma, po, 50 mg): 367 ± 189 ng/mL | half-life ([15]; male, human, plasma, po, 50 mg): 18.5 ± 11.9 h | AUC0–t, atogepant/total radioactivity ratio [15, 17]: 0.776 ± 0.167 | AUC0–∞, atogepant/total radioactivity ratio [15, 17]: 0.728 ± 0.172 | C max, atogepant/total radioactivity ratio [15, 17]: 0.997 ± 0.286 | AUC0–∞, atogepant/total radioactivity ratio ([15]; plasma, single oral 50 mg, N = 6, mean ± SD, listed as atogepant): ~ 0.75 | T max, atogepant ([15]; plasma, single oral 50 mg, N = 6, median (range)): 1 (0.98–2.98) hours
SMILES: C[C@@H]1[C@H](c2c(F)ccc(F)c2F)C[C@H](NC(=O)c2cnc3c(c2)C[C@@]2(C3)C(=O)Nc3ncccc32)C(=O)N1CC(F)(F)F [Atogepant]
Substrate of P‐gp [1]: substrate | Substrate of BCRP [2]: substrate | Enzymes metabolizing atogepant [3]: predominantly metabolized via CYP3A4 with minor involvement of CYP2D6 | Accumulation with daily dosing [6]: does not accumulate with daily dosing | Bioavailability, tablet vs. PEG solution dosing [6]: higher with tablet vs. PEG solution dosing | Tolerability ([7]; healthy males N = 6): well‐tolerated | ALT or AST elevations ([7]; healthy participants N = 6): no ALT or AST elevations observed | Effect of quinidine (strong P‐gp inhibitor) on atogepant exposure ([8]; clinical DDI study): no clinically relevant increase in atogepant exposure | Effect of co‐administration on atogepant exposure ([8]; multiple‐dose rifampin (strong CYP3A4 and P‐gp inducer)): significantly decreased atogepant exposure | Effect of co‐administration on atogepant exposure ([8]; single‐dose rifampin (OATP inhibitor), healthy participants): significantly increased atogepant exposure | No‐observed‐adverse‐effect level [10]: 300 mg/kg | Affinity, potency and selectivity for the receptor [11]: high affinity, potency, and selectivity | Proportion of patients with ALT and AST elevations ≥ 3× upper limit of normal ([12]; atogepant 10 mg/day): 0.9% | Proportion of patients with ALT and AST elevations ≥ 3× upper limit of normal ([12]; atogepant 30 mg/day): 0.9% | Proportion of patients with ALT and AST elevations ≥ 3× upper limit of normal ([12]; atogepant 60 mg/day): 0.4% | CLR (renal clearance) [13]: 0.9 to 1.5 L/h | Substrate of OATP [14]: substrate

SMILES: O=C(N[C@@H]1CC[C@@H](c2cccc(F)c2F)CN(CC(F)(F)F)C1=O)N1CCC(n2c(=O)[nH]c3ncccc32)CC1 [telcagepant]
Liver toxicity in clinical trials [16]: liver toxicity concerns

SMILES: O=C(CN1C(=O)C2(CCCC2)NC[C@H]1c1cc(F)cc(F)c1)Nc1ccc2c(c1)C[C@@]1(C2)C(=O)Nc2ncccc21 [MK‐3207]
Liver toxicity in clinical trials [16]: liver toxicity concerns
